Molecules are shown by their SMILES. Active and inactive are the calls of the source. The calls are words filed in the database; no cut-off is given here. Some results are limits rather than exact numbers.

The results in this text go back to ChEMBL document CHEMBL1275331, “Discovery of a novel 5-HT(3) antagonist/5-HT(1A) agonist 3-amino-5,6,7,8-tetrahydro-2-{4-[4-(quinolin-2-yl)piperazin-1-yl]butyl}quinazolin-4(3H)-one (TZB-30878) as an orally bioavailable agent for irritable bowel syndrome” (J Med Chem, 2010).

Data set [1] can be described thus: Displacement of [3H]DADLE from human recombinant delta2 opioid receptor.
Data set [2] has as its target T1, 5-hydroxytryptamine receptor 1A (Homo sapiens, UniProt P08908).
T1 sequence (P08908 whole entry): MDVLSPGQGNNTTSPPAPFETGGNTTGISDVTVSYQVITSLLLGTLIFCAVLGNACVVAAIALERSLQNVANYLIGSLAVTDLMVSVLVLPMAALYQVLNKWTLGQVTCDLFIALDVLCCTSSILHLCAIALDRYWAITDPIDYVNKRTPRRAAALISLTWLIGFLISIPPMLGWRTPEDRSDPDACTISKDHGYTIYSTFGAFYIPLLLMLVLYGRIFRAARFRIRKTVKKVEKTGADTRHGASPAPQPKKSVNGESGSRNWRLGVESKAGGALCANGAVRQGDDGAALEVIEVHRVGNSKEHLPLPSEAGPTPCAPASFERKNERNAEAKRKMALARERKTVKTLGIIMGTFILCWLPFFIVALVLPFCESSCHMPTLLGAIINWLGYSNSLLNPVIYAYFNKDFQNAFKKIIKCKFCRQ
In words: Agonist activity at human cloned 5HT1A receptor expressed in CHO cells assessed as stimulation of [35S]GTPgammaS binding after 30 mins by liquid scintillation counting. Type of data set: functional, cell-based. The method, boiled down:
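Membranes from CHO cells expressing human 5-HT1A were diluted in 20 mM HEPES/3 mM MgCl2/120 mM NaCl, pH 7.4. They were preincubated with 20 μM GDP and test drug for 20 min at 30 °C, then held on ice for 15 min. [35S]GTPγS (100 pM) was added for 30 min at 30 °C. Samples were filtered, washed with cold HEPES/MgCl2 buffer, and bound radioactivity counted; EC50 and Emax reported.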

Data set [3] is described as follows: Drug level in Sprague-Dawley rat brain at 3 mg/kg, po after 2 hrs by HPLC analysis. In kind it is ADME, organism-based. As to conditions: read-out: Drug uptake. Also noted: dose 3 mg/kg, route oral. The method, boiled down:
(§1)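 Total compound concentration was measured in brain and blood at 2, 4 and 8 h after a single oral 3 mg/kg dose. Brain/blood ratio was also derived. Values are mean ± SD of three rats.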

Data set [4] can be described thus: Drug level in Sprague-Dawley rat blood at 3 mg/kg, po after 8 hrs by HPLC analysis. Type of data set: ADME, organism-based. Also noted: dose 3 mg/kg, route oral. As to conditions: whole blood, read-out: Drug uptake. The gist of the method:
as §1

In data set [5] the test system is Rattus norvegicus. In words: Induction of 5HT1A receptor-mediated lower lip retraction behavior in rat at 10 mg/kg, iv after 30 mins. Type of data set: functional, organism-based. Also noted: dose 10 mg/kg. The gist of the method:
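Rats were conditioned to test procedures over 2 weeks and acclimated to the test cage for 1 h. Vehicle was saline containing diluted HCl. Lower lip retraction and flat body posture were scored on a 0–3 scale at 5, 10, 20 and 30 min after dosing.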

Data set [6] deals with Rattus norvegicus. Nature of the data set: Effect on 5HT1A receptor-mediated hypothermic effect in rat assessed as change in rectal temperature at 10 mg/kg, iv after 30 mins. Also noted: dose 10 mg/kg. Type of data set: functional, organism-based. The method, boiled down: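 Rats were conditioned over 2 weeks and acclimated to the cage for 1 h before dosing (vehicle: saline with diluted HCl). Rectal temperature was recorded with a thermistor probe inserted 3 cm, before and 30 min after administration. The change in temperature was reported.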

Data set [7] deals with Adrenergic receptor alpha-2 (Rattus norvegicus, UniProt P22086+P19328+P22909). In words: Inhibition of rat alpha2 adrenergic receptor.
For data set [8], the system named is Rattus norvegicus. In words: Reduction in wrap restraint stress-induced defecation in rat diarrhea-predominant irritable bowel syndrome model at 1 to 10 mg/kg, po administered 1 hr prior to induction of stress. Type of data set: functional, organism-based. The method, boiled down: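 Lightly anesthetized rats had upper bodies wrapped with adhesive tape, then returned to observation cages; feces counted 1 h after wrapping. Compound or vehicle given orally 1 h before restraint; unwrapped animals as normal group. n = 8 per group, mean (SD); Wilcoxon and nonparametric Dunnett's tests.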

In another data set the target is Adenosine receptor A2a (Homo sapiens, UniProt P29274). Nature of the data set: Displacement of [3H]CGS21680 from human recombinant adenosine A2A receptor. For orientation: In a radioligand displacement assay an active substance lowers the binding of a labelled ligand.
Sequence of Adenosine receptor A2a (P29274 whole entry): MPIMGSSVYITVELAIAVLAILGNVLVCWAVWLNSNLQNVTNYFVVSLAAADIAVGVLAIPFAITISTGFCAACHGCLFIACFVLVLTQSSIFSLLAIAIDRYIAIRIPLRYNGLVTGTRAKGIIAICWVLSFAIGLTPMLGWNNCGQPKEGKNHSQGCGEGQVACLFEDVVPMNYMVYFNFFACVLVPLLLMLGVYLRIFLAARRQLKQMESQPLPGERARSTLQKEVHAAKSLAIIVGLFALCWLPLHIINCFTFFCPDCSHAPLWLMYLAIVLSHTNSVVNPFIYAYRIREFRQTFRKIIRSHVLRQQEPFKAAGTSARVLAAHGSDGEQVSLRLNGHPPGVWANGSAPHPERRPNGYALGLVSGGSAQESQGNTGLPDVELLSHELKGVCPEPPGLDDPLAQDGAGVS
The target of another data set is Adenosine receptor A3 (Homo sapiens, UniProt P0DMS8). Nature of the data set: Displacement of [125I]AB-MECA from human recombinant adenosine A3 receptor.
Sequence of Adenosine receptor A3 (P0DMS8 whole entry): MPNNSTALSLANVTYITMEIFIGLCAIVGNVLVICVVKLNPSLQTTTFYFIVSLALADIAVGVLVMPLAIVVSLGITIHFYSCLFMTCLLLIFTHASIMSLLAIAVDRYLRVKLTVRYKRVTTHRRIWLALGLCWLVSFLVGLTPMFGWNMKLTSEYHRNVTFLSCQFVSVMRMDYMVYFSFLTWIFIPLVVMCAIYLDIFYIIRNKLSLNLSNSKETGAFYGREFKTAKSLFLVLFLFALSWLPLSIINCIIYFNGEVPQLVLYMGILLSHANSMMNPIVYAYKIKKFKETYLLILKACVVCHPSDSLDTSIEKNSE
The target in a further data set is D(1A) dopamine receptor (Homo sapiens, UniProt P21728). In words: Displacement of [3H]SCH23390 from human recombinant dopamine D1 receptor.
Sequence of D(1A) dopamine receptor (P21728 whole entry): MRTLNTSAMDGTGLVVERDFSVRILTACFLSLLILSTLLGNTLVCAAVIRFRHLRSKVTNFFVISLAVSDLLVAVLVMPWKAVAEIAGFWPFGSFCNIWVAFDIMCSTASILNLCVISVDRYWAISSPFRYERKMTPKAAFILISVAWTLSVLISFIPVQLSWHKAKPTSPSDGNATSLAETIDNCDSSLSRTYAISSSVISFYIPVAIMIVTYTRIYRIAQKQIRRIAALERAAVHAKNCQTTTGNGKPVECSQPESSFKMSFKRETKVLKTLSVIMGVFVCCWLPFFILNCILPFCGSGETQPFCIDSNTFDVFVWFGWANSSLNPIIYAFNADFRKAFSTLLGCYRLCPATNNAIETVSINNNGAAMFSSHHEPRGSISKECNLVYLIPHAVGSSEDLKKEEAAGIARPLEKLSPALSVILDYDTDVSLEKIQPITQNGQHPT
A further data set concerns the target D(2) dopamine receptor (Homo sapiens, UniProt P14416). Nature of the data set: Displacement of [3H]spiperone from human recombinant dopamine D2 receptor.
Another data set concerns the target Histamine H2 receptor (Homo sapiens, UniProt P25021). In words: Displacement of [125I]APT from human recombinant histamine H2 receptor.
Data set [9] concerns the target Muscarinic acetylcholine receptor M2 (Homo sapiens, UniProt P08172). In words: Displacement of [3H]AF-DX384 from human recombinant muscarinic M2 receptor.
Data set [10] deals with Muscarinic acetylcholine receptor M3 (Homo sapiens, UniProt P20309). Nature of the data set: Displacement of [3H]4-DAMP from human recombinant muscarinic M3 receptor.
Sequence of Muscarinic acetylcholine receptor M3 (P20309 whole entry): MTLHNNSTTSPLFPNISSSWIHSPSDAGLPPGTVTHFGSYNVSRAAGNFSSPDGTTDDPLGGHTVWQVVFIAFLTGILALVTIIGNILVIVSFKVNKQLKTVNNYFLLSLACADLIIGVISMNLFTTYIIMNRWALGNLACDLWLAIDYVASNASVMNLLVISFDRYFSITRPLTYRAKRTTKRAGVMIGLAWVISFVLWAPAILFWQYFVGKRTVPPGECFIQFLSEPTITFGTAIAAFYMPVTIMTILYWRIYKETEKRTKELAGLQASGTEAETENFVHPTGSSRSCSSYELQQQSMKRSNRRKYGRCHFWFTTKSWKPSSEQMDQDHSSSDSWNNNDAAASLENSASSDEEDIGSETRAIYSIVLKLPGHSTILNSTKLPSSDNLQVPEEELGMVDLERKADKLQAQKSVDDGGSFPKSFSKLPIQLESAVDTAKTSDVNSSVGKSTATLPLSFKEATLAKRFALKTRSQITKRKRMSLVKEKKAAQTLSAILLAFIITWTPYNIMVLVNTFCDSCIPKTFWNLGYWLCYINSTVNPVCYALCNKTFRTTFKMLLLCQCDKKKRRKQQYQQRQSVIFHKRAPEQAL
For another data set, the target named is Substance-K receptor (Homo sapiens, UniProt P21452). Nature of the data set: Displacement of [125I]NKA from human recombinant NK2 receptor.
Sequence of Substance-K receptor (P21452 whole entry): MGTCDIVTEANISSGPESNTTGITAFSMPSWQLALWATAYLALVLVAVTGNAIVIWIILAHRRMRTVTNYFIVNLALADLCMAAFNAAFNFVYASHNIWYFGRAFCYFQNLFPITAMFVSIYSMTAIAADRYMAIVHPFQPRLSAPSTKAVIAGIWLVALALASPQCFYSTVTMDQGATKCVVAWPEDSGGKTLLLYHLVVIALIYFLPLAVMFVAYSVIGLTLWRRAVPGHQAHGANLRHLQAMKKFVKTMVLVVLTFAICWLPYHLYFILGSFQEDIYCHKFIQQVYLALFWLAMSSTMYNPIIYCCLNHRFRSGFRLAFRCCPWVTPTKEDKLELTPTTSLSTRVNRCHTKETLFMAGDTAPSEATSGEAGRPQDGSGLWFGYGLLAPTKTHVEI
Another data set concerns the target Mu-type opioid receptor (Homo sapiens, UniProt P35372). In words: Displacement of [3H]DAMGO from human recombinant mu opioid receptor.
Data set [11] deals with 5-hydroxytryptamine receptor 7 (Homo sapiens, UniProt P34969). In words: Displacement of [3H]LSD from human recombinant 5HT7 receptor.
Sequence of 5-hydroxytryptamine receptor 7 (P34969 whole entry): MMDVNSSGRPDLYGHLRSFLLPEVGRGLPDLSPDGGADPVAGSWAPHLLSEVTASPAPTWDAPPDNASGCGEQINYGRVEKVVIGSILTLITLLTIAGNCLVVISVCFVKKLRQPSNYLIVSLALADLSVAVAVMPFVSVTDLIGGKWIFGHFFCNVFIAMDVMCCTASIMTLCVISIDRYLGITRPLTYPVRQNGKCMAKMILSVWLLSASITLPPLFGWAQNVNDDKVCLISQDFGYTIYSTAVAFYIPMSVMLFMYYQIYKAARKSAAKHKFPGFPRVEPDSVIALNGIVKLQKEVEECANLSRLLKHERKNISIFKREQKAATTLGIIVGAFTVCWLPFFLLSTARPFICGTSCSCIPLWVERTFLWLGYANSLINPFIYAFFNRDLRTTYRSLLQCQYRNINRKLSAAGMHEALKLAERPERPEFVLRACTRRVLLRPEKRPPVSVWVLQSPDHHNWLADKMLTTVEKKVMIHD
Data set [12] addresses Sodium-dependent dopamine transporter (Homo sapiens, UniProt Q01959). In words: Displacement of [3H]BTCP from human recombinant DAT.

Sequence of Muscarinic acetylcholine receptor M2 (P08172 whole entry): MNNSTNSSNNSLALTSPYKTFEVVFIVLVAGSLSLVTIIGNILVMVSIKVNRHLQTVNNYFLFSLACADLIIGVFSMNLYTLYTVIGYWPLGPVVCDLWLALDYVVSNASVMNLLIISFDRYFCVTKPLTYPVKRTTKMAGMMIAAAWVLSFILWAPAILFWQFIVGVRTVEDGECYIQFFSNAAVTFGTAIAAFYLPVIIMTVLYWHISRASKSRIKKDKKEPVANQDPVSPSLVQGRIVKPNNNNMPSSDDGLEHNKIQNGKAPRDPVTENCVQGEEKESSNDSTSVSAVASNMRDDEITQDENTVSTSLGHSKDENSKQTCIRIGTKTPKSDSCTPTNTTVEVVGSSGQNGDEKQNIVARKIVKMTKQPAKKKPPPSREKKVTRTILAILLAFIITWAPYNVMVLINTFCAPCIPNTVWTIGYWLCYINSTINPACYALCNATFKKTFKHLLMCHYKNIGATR
Sequence of Sodium-dependent dopamine transporter (Q01959 whole entry): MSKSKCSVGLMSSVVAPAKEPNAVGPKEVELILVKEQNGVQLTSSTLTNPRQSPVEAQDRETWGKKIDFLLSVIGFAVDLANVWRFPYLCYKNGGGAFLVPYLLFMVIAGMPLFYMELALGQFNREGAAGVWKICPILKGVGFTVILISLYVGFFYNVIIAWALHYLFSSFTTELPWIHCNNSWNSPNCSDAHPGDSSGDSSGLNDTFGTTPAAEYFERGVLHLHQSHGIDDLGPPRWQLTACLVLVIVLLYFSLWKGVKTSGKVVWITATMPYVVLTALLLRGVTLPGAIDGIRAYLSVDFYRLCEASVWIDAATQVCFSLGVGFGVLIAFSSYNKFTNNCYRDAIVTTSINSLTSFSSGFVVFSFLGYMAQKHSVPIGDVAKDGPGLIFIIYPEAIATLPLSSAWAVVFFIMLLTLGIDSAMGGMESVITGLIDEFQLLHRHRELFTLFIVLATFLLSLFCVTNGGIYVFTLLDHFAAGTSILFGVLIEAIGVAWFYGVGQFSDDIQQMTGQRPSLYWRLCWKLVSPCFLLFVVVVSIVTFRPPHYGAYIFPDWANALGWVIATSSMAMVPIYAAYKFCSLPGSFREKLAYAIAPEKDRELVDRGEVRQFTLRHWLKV
Sequence of D(2) dopamine receptor (P14416 whole entry): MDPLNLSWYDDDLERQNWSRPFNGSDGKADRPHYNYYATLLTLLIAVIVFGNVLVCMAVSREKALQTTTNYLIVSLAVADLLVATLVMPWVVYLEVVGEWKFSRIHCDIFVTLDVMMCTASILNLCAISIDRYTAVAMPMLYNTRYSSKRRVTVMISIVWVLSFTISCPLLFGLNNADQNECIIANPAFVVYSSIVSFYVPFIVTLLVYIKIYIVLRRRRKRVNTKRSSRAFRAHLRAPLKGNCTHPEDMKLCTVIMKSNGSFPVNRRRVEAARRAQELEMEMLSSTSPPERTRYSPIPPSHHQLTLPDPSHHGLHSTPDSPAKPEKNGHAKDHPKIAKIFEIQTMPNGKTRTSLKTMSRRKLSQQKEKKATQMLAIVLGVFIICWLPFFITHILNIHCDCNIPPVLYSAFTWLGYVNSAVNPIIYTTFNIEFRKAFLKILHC
Sequence of Mu-type opioid receptor (P35372 whole entry): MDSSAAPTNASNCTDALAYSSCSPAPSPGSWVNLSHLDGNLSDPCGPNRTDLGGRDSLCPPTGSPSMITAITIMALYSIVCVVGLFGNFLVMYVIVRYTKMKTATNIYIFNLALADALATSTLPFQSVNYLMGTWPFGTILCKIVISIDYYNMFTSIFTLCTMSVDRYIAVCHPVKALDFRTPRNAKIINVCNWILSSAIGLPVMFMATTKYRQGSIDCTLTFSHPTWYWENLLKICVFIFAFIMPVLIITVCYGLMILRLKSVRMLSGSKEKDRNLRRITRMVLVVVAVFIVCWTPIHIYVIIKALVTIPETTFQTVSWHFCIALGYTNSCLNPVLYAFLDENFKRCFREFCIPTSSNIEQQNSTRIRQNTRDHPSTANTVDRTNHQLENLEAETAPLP
Sequence of Histamine H2 receptor (P25021 whole entry): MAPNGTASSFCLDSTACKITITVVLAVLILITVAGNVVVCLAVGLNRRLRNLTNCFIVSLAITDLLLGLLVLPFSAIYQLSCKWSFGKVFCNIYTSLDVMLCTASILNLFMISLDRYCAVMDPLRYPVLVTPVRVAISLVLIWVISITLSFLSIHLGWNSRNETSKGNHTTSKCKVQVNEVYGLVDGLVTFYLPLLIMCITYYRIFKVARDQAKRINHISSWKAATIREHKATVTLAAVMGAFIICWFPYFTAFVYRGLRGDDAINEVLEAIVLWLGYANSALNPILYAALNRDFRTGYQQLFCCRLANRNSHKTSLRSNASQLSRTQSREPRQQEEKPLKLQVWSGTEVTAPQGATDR

The IC50 is the midpoint of a concentration-inhibition curve. As a reminder, the EC50 is the concentration at which the effect is half-maximal. Regarding `Nn1c(CCCCN2CCN(c3ccc4ccccc4n3)CC2)nc2c(c1=O)CCCC2`, the IC50 in [1] is greater than 1 µM; in data set [7], greater than 0.1 µM; on Adenosine receptor A2a, greater than 1 µM; on Adenosine receptor A3, greater than 1 µM; at D(1A) dopamine receptor it was greater than 1 µM; on D(2) dopamine receptor it was greater than 1 µM. For the same compound, the IC50 is greater than 1 µM on Histamine H2 receptor; greater than 1 µM in data set [9]; greater than 1 µM in data set [10]; greater than 1 µM on Substance-K receptor; greater than 1 µM at Mu-type opioid receptor; 1 µM in data set [11]. For the same compound, the IC50 in data set [12] was greater than 1 µM. Moreover, in data set [2], the EC50 came to 0.0223 µM. Further, the concentration at 2 h in data set [3] was 160 nM. Also, the concentration at 8 h in [4] worked out at 9.97 nM. Also, the result in the data set on Rattus norvegicus [5] was Active. The deltaT in the data set with Rattus norvegicus [6] is -1.4 °C. Also, the inhibition entry in the data set on Rattus norvegicus [8] was “Active”.
